The text below walks through data of ChEMBL document CHEMBL4261517, “A structurally guided dissection-then-evolution strategy for ligand optimization of smoothened receptor” (Medchemcomm, 2017).

Where only a bound is given, the exact number is not on record here.

For series [1], the target named is Protein smoothened (Homo sapiens) (UniProt Q99835). Briefly: Binding affinity to recombinant human N-terminal FLAG/His10-tagged/C-terminal His10-tagged flavodoxin-fused Smo receptor expressed in HEK293F cells assessed as melting temperature at 100 uM after 40 mins by CPM dye based spectrofluorometric method. It is filed as cell-based. In outline: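 Purified SMO in micelles mixed with thiol-reactive CPM dye and thermally denatured. Fluorescence (365/460 nm) followed as exposed cysteines react. Tm taken as the temperature at which 50% of the fluorescence increase is reached.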
Sequence of Protein smoothened (Homo sapiens) (Q99835 whole entry, the tested form may be a part): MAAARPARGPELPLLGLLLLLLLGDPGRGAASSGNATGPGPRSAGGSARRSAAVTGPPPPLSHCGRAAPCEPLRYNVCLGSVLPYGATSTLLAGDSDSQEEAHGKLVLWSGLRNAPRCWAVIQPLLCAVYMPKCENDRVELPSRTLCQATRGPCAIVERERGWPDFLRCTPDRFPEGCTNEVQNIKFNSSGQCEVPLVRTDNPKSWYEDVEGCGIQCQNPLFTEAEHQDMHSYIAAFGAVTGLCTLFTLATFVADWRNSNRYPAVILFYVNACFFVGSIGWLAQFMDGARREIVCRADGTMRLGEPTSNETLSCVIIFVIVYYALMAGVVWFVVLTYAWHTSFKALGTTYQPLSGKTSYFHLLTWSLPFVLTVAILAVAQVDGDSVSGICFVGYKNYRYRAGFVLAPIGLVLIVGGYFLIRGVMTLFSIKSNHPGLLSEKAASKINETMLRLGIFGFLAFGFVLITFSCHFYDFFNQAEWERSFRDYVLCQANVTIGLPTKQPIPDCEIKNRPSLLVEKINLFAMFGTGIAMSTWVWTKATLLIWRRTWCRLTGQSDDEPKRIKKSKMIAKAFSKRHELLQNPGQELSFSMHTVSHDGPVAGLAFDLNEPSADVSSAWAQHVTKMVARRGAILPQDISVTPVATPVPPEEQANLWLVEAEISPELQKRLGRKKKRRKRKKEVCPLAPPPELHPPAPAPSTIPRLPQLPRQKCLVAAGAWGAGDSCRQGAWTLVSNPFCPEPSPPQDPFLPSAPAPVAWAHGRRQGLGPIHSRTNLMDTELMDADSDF

A further series concerns the target Protein smoothened (Mus musculus, UniProt P56726). Description: Antagonist activity at Smo receptor in mouse NIH/3T3 cells harboring GRE-Luc assessed as inhibition of SAG-induced Hh signaling pathway preincubated for 1 to 2 hrs followed by SAG addition and measured after 24 hrs by Bright-Glo luciferase reporter gene assay. It counts as functional, cell-based. An outline of the steps: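 Light II cells (NIH-3T3 stably carrying a Gli-responsive firefly luciferase reporter) treated with compound for 24 h. Luciferase read-out of Hedgehog pathway inhibition. IC50 reported as mean ± SEM from at least three independent experiments, each run in duplicate.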

Series [2] in a line: Stability of the compound in DMEM at […] by RP-HPLC analysis. It is filed as physicochemical.

Sequence of Protein smoothened (P56726 whole entry): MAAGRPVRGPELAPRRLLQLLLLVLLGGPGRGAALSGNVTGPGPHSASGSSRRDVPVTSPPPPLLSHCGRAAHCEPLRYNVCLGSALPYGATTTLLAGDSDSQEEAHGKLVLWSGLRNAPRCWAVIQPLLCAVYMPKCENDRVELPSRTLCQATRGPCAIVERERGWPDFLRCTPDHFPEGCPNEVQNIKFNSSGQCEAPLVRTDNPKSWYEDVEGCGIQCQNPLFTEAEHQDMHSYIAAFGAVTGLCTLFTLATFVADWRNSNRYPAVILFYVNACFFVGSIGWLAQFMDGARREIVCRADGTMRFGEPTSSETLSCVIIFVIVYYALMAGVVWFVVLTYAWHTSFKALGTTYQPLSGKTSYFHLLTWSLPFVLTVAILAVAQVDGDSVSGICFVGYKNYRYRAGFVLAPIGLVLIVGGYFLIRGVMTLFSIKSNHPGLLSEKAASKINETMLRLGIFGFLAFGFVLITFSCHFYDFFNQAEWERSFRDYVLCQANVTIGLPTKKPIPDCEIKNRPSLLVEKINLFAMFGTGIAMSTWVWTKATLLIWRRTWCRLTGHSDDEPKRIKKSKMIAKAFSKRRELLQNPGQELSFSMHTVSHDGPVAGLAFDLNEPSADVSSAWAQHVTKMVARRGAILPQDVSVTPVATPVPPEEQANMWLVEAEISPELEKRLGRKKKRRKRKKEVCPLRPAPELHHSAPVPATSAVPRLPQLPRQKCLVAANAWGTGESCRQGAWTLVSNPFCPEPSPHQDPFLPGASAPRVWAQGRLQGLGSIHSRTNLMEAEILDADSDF

In the case of `CN(C(=O)c1ccc(CC=O)cc1)C1CCN(c2nnc(-c3ccnn3C)c3ccccc23)CC1`, the Tm in series [1] was 60.2 °C. Besides, the IC50 (in general, the concentration needed to halve the response being measured) at Protein smoothened is more than 10000 nM. In the same order, the values of `CN(C(=O)c1ccc(OCc2ccccc2)cc1)C1CCN(c2nnc(-c3ccnn3C)c3ccccc23)CC1` are 58.4 °C and 1800 nM. In the same order, the values of `CN(C(=O)c1ccc(S(=O)(=O)O)cc1)C1CCN(c2nnc(-c3ccnn3C)c3ccccc23)CC1` are 59.4 °C and 2680 nM.

For `COC(=O)c1ccc(C(=O)N(C)C2CCN(c3nnc(-c4ccnn4C)c4ccccc34)CC2)cc1`, in series [1], the Tm came to 60.3 °C. For the same compound, on Protein smoothened, the IC50 is more than 10000 nM. Turning to `CN(C(=O)c1ccc(F)cc1C(F)(F)F)C1CCN(c2ccc(-c3ccnn3C)c3ccccc23)CC1`, the Stability entry in series [2] was “Stable”. Take `CN(C(=O)c1ccc(C(N)=O)cc1)C1CCN(c2nnc(-c3ccnn3C)c3ccccc23)CC1`: the Tm in series [1] stood at 59.7 °C. At Protein smoothened, the IC50 amounted to 3020 nM. In the same order, the values of `CN(C)c1ccc(C(=O)N(C)C2CCN(c3nnc(-c4ccnn4C)c4ccccc34)CC2)cc1` are 58.5 °C and 1410 nM. For `CN(C(=O)c1ccc(Oc2ccccc2)cc1)C1CCN(c2nnc(-c3ccnn3C)c3ccccc23)CC1`, the Tm in series [1] was 59.6 °C. On Protein smoothened, the IC50 was found to be 270 nM. As to `CN(C(=O)c1ccc(F)cc1C(F)(F)F)C1CCN(c2nnc(Cl)c3ccccc23)CC1`, the Stability result in series [2] is on record as “Stable”. For the compound `CN(C(=O)c1ccc([N+](=O)[O-])cc1)C1CCN(c2nnc(-c3ccnn3C)c3ccccc23)CC1`, in series [1], the Tm amounted to 61 °C. Besides, the IC50 at Protein smoothened came to 236 nM.

Turning to `CN(C(=O)c1ccc(C(=O)O)cc1)C1CCN(c2nnc(-c3ccnn3C)c3ccccc23)CC1`, the Tm in series [1] was determined as 56.8 °C. Also, the IC50 on Protein smoothened was more than 10000 nM. In the same order, the values of `CN(C(=O)c1ccc(S(C)(=O)=O)cc1)C1CCN(c2nnc(-c3ccnn3C)c3ccccc23)CC1` are 56.3 °C and more than 10000 nM. Turning to `CN(C(=O)c1ccc(N)cc1)C1CCN(c2nnc(-c3ccnn3C)c3ccccc23)CC1`, in series [1], the Tm stood at 58.2 °C. The IC50 on Protein smoothened is 2020 nM. Take `CN(C(=O)c1ccccc1)C1CCN(c2nnc(-c3ccnn3C)c3ccccc23)CC1`: in series [2], the Stability entry is given as “Stable”. Regarding `CN(C(=O)c1ccc(B(O)O)cc1)C1CCN(c2nnc(-c3ccnn3C)c3ccccc23)CC1`, in series [1], the Tm came out at 59.4 °C. On Protein smoothened, the IC50 worked out at 870 nM.

Turning to `CN(C(=O)c1ccc(F)cc1)C1CCN(c2nnc(-c3ccnn3C)c3ccccc23)CC1`, the Tm in series [1] was 59.1 °C. Besides, at Protein smoothened, the IC50 was determined as 1570 nM. In the same order, the values of `CN(C(=O)c1ccc(C=O)cc1)C1CCN(c2nnc(-c3ccnn3C)c3ccccc23)CC1` are 59 °C and 2890 nM. `CN(Cc1ccc(F)cc1C(F)(F)F)C1CCN(c2nnc(-c3ccnn3C)c3ccccc23)CC1`: in series [2], the Stability result is on record as “Stable”.

In the case of `CN(C(=O)c1ccc(S(N)(=O)=O)cc1)C1CCN(c2nnc(-c3ccnn3C)c3ccccc23)CC1`, in series [1], the Tm stood at 57.1 °C. Also, the IC50 at Protein smoothened was 3240 nM. As for `CN(C(=O)c1ccc(F)cc1C(F)(F)F)C1CCN(c2nnc(-c3ccnn3C)c3ccccc23)CC1` [TALADEGIB], in series [2], the Stability result was “Stable”.

Regarding `CN(C(=O)c1ccc(NCC(=O)O)cc1)C1CCN(c2nnc(-c3ccnn3C)c3ccccc23)CC1`, the Tm in series [1] is 56.8 °C. Further, the IC50 at Protein smoothened was more than 10000 nM.
